Experiments:
Test in all cases: Yeast-based OR sensor, GFP dose-response
Format in all cases: cell-based
[1] = biological target: T1, OR51B5 (Homo sapiens, UniProt Q9H339); details: for increase in the signal after activation: OR51B5, dose-response curve, compared to DMSO control
T1 sequence (Q9H339 1-312): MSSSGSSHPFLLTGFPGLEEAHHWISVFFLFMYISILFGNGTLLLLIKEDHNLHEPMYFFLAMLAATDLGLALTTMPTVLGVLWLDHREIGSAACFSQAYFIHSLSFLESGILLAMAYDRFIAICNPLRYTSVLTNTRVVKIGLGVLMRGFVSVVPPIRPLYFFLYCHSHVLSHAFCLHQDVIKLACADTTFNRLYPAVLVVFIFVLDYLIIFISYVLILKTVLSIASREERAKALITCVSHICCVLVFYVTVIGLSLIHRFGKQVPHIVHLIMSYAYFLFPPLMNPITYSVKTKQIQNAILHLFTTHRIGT
Procedure, shortened: (§1)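 Yeast-codon-optimized human OR in S. cerevisiae PPY140 (Δfar1 Δste2 Δsst2) with PFIG1-eGFP reporter. Cells pre-grown 18 h at 15 °C in SD(HL–), exposed to test compound 0–1000 μM final, 1% DMSO, 4 h at 30 °C. Flow-cytometric geometric mean GFP, 10000 cells; triplicate; two-tailed t test vs DMSO; empty-vector strain run same day; EC50 from dose-response fit.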

[2] = biological target: T2, OR2L13 (Homo sapiens, UniProt Q8N349); details: OR2L13, dose-response curve, compared to DMSO control
T2 sequence (Q8N349 1-312): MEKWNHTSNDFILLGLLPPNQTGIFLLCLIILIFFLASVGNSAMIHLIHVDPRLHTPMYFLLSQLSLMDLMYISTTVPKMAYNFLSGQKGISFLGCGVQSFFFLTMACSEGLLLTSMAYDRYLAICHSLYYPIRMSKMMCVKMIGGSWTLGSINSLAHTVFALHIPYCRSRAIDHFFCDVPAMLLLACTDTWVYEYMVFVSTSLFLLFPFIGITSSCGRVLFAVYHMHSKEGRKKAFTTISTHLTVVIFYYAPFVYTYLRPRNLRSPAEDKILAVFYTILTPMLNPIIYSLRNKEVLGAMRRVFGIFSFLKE
Procedure, shortened: as §1

[3] = biological target: T3, OR2T4 (Homo sapiens, UniProt Q8NH00); details: for increase in the signal after activation: OR2T4, dose-response curve, compared to DMSO control; for increase in percent GFP expression compared to the no receptor control: OR2T4 vs empty-vector control strain; for OR-dependent activation, conclusion in words: OR2T4 vs no OR control; for EC50: GFP expression, 4 h, 0-1000 μM chemical, 1% DMSO
T3 sequence (Q8NH00 1-348): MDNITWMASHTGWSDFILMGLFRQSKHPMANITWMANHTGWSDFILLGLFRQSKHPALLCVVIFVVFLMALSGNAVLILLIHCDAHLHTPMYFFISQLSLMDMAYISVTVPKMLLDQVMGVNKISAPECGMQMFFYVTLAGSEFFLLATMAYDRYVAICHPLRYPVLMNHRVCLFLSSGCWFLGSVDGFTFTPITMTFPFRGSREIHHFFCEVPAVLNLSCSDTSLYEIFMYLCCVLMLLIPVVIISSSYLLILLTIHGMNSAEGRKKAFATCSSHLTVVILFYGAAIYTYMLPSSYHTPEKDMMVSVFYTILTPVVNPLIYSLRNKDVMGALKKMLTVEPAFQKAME
Procedure, shortened: as §1

[4] = biological target: T4, OR2A7 (Homo sapiens, UniProt Q96R45); details: for EC50: GFP expression, 4 h, 0-1000 μM chemical, 1% DMSO; for OR-dependent activation, conclusion in words: OR2A7 vs no OR control
T4 sequence (Q96R45 1-310): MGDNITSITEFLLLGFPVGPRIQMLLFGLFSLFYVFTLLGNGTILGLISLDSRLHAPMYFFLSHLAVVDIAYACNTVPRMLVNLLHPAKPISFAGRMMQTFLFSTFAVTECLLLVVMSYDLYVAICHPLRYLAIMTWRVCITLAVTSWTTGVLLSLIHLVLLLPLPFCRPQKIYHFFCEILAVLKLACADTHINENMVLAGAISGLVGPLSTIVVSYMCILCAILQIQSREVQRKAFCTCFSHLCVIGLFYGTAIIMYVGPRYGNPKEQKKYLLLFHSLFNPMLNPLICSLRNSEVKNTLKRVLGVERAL
Procedure, shortened: as §1

[5] = biological target: T5, OR2W3 (Homo sapiens, UniProt Q7Z3T1)
T5 sequence (Q7Z3T1 1-314): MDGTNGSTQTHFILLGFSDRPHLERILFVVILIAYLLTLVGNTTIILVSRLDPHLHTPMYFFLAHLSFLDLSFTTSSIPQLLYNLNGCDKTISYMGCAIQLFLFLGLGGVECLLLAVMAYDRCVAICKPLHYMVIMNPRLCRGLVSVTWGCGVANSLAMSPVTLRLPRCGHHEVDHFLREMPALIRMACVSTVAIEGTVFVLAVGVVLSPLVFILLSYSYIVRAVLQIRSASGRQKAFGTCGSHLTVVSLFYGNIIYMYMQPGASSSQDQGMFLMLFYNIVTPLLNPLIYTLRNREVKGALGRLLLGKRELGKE
Procedure, shortened: as §1

[6] = biological target: T6, OR2A42 (Homo sapiens, UniProt Q8NGT9)
T6 sequence (Q8NGT9 1-310): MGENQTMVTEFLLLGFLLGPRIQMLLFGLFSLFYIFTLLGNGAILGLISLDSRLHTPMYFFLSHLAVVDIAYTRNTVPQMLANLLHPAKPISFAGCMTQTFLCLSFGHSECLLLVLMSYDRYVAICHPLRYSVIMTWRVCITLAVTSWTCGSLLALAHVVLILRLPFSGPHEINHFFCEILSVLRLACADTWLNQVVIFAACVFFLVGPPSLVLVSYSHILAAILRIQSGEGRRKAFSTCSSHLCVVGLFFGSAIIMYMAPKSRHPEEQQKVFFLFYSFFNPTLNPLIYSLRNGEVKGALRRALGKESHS
Procedure, shortened: as §1

[7] = biological target: T7, OR10S1 (Homo sapiens, UniProt Q8NGN2)
T7 sequence (Q8NGN2 1-331): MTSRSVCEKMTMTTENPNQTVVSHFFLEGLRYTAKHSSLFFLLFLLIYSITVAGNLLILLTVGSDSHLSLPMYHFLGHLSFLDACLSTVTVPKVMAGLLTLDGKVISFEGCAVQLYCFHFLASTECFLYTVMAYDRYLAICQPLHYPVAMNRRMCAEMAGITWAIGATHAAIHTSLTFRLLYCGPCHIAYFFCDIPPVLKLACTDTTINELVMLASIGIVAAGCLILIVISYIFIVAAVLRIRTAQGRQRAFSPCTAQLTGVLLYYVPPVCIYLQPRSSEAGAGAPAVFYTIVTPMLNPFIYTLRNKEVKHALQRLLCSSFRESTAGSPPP
Procedure, shortened: as §1

CCCCCCCCCCCC(=O)O [dodecanoic, lauric acid]
increase in the signal after activation [1]: > 2 fold

CCCCCCCCCCC=O [undecanal]
increase in the signal after activation [2]: > 2 fold
increase in the signal after activation [3]: > 2 fold
increase in percent GFP expression compared to the no receptor control [3]: 2.3 fold
OR-dependent activation, conclusion in words [3]: confirmed ligand

CC1=CCC2CC1C2(C)C (stereo not drawn) [α-pinene, alpha-pinene]
EC50 ([4]; EC50, OR2A7 yeast sensor): 412 µM
increase in the signal after activation ([4]; OR2A7, dose-response curve, compared to DMSO control): > 2 fold
increase in percent GFP expression compared to the no receptor control ([4]; OR2A7 vs empty-vector control strain): 2.3 fold
OR-dependent activation, conclusion in words [4]: confirmed ligand
EC50 ([3]; EC50, OR2T4 yeast sensor): 659 µM
increase in the signal after activation [3]: > 2 fold
maximal level of GFP expression of OR2T4, higher than that of OR2A7 ([3]; OR2T4 relative to OR2A7): 63%
increase in percent GFP expression compared to the no receptor control [3]: 3 fold
OR-dependent activation, conclusion in words [3]: confirmed ligand

CC(C)=CCC/C(C)=C\CO [nerol]
signal after activation (in words) ([5]; OR2W3, dose-response curve, Figure S1): did not result in a significant increase in the signal after activation

CC(C)(C)c1ccccc1 [TBB, tert-butylbenzene]
OR-dependent activation, conclusion in words [4]: not OR dependent
OR-dependent activation, conclusion in words [3]: not OR dependent

C=C1CCC2CC1C2(C)C (stereo not drawn) [β-pinene, beta-pinene]
weaker response than with α-pinene ([4]; OR2A7, response relative to α-pinene): 18%

CC(C)=CCC/C(C)=C/CC/C(C)=C/CO [farnesol]
increase in the signal after activation ([6]; OR2A42, dose-response curve, compared to DMSO control): 2 fold
OR-dependent activation, conclusion in words ([6]; OR2A42 vs no OR control): not a ligand
EC50 (fit to dose-response equation) ([6]; OR2A42 yeast sensor, GFP expression): could not be fitted
EC50 ([1]; EC50, OR51B5 yeast sensor, GFP expression, 4 h, 0-1000 μM chemical, 1% DMSO): 181 µM
increase in the signal after activation [1]: > 2 fold
OR-dependent activation, conclusion in words ([1]; OR51B5, on/off behavior of the response): nonspecifically activates GFP expression
increase in percent GFP expression compared to the no receptor control ([1]; OR51B5 vs empty-vector control strain): 3 fold
EC50 ([4]; OR2A7 yeast sensor): do not fit a dose–response curve
increase in the signal after activation [3]: > 2 fold
OR-dependent activation, conclusion in words [3]: not a ligand
EC50 ([3]; OR2T4 yeast sensor): could not be fitted
EC50 (fit to dose-response curve) ([5]; OR2W3 yeast sensor, GFP expression, Figure S6): do not fit a dose–response curve

CCCCCCCCCCCCO [dodecanol, 1-dodecanol]
increase in the signal after activation [2]: > 2 fold

CCCCCCCCC=O [nonanal]
increase in the signal after activation ([7]; OR10S1, dose-response curve, compared to DMSO control): > 2 fold
OR-dependent activation, conclusion in words ([7]; OR10S1 vs no OR control): the no OR control shows a similar increase in GFP expression

Source: PMC6482435 (Biochemistry, 2019)
